{"data": "Experimental data of several laboratories", "rep main protease": "Replicase polyprotein 1ab, main protease (rep, Severe acute respiratory syndrome coronavirus 2, UniProt P0DTD1)", "note": "Protocols differ between the studies behind these lines."}
{"SMILES": "CC(C)C[C@H](NC(=O)OCc1ccccc1)C(=O)N[C@@H](CC(C)C)C(=O)N[C@@H](CC1CCNC1=O)C(=O)C(=O)NC1CC1 (some centres unmarked)", "target": "rep main protease", "assay": "enzyme activity, inhibitor", "measurement": "kinact/KI", "result": "90500 M⁻¹ s⁻¹"}
{"SMILES": "Clc1nc2ccccc2cc1/C=N\\c1ccc(Br)nc1", "target": "rep main protease", "assay": "thermal stability", "conditions": "100 µM", "measurement": "ΔTm", "result": "8 to 12 °C"}
{"SMILES": "CC(C)(C)NC(=O)[C@@H]1CN(Cc2cccnc2)CCN1C[C@@H](O)C[C@@H](Cc1ccccc1)C(=O)N[C@H]1c2ccccc2C[C@H]1O", "target": "rep main protease", "assay": "enzyme activity, inhibitor, FRET", "conditions": "100 µM", "measurement": "activity vs control", "result": "100%"}
{"SMILES": "C=C1CC[C@@H]2[C@](C)(CO)[C@H](O)CC[C@@]2(C)[C@@H]1C/C=C1/C(=O)OC[C@H]1O", "target": "rep main protease", "assay": "enzyme activity, inhibitor", "conditions": "20 µM", "measurement": "remaining activity", "result": "96%"}
{"SMILES": "CC(C)[C@H](NC(=O)OC(C)(C)C)C(=O)N1C[C@@H]2CCC[C@@H]2[C@H]1C(=O)N[C@H](C=O)C[C@@H]1CCNC1=O", "target": "rep main protease", "assay": "thermal stability", "conditions": "40 µM", "measurement": "ΔTm", "result": "11 °C"}
{"SMILES": "CCN(C[C@H]1O[C@@H](n2cnc3c(N)ncnc32)[C@H](O)[C@@H]1O)S(=O)(=O)c1ccc(OC)c(C#N)c1", "target": "Replicase polyprotein 1ab, methyltransferase (rep, Severe acute respiratory syndrome coronavirus 2, UniProt P0DTD1)", "assay": "enzyme activity, inhibitor", "conditions": "5 µM", "measurement": "remaining activity", "result": "0.1%"}
{"SMILES": "CS(=O)(=O)CCNCc1ccc(-c2ccc3ncnc(Nc4ccc(OCc5cccc(F)c5)c(Cl)c4)c3c2)o1", "target": "rep main protease", "assay": "enzyme activity, inhibitor, FRET", "conditions": "100 µM", "measurement": "activity vs control", "result": "100%"}
{"SMILES": "Cc1ccc2nc(Cl)c(C=Nc3cc(Br)ccn3)cc2c1", "target": "rep main protease", "assay": "thermal stability", "conditions": "100 µM", "measurement": "ΔTm", "result": "8 to 12 °C"}
